Activity calls are given as the source filed them. The calls are words filed in the database; no cut-off is given here.
Assays:
KB = test: Cytotoxicity against human KB cells by SRB assay; format: functional, cell-based
How it was run: (§1)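 Cells exposed to compound or DMSO for the stated periods, fixed with 10% TCA, then stained with 0.4% (w/v) SRB in 1% acetic acid. Unbound dye removed with 1% acetic acid, bound dye dissolved in 10 mM Trizma base, absorbance read at 515 nm.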

[1] = Inhibition of tubulin polymerization
How it was run: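 Turbidimetric assembly assay. Tubulin 1.0 mg/mL (10 μM) preincubated 15 min at 30 °C with varying drug concentrations, without GTP. Samples then chilled, 0.4 mM GTP added, and turbidity followed for 20 min at 30 °C after a temperature jump from 0 °C.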

HCT-116 = test: Cytotoxicity against human HCT116 cells by MTT assay; format: functional, cell-based
How it was run: (§2)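 After compound treatment, cells washed once with PBS and incubated 2 h with MTT. Formazan dissolved in DMSO, absorbance read at 570 nm.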

[2] = Cytotoxicity against human Hep3B cells by MTT assay; format: functional, cell-based, Hep 3B2; how it was run: as §2
HL-60 = test: Cytotoxicity against human HL60 cells by MTT assay; format: functional, cell-based; how it was run: as §2
DU-145 = test: Cytotoxicity against human DU145 cells by SRB assay; format: functional, cell-based; how it was run: as §1
A549 = test: Cytotoxicity against human A549 cells by SRB assay; format: functional, cell-based; how it was run: as §1
[3] = Cytotoxicity against human KBVIN cells by SRB assay; format: functional, cell-based; how it was run: as §1
[4] = Displacement of [3H]colchicine from tubulin at 1 uM […]
How it was run: (§3)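 Tubulin (1.0 μM) incubated 10 min at 37 °C with 5.0 μM [3H]colchicine and inhibitor at 1.0 or 5.0 μM. At this time roughly 40–60% of maximal colchicine binding has occurred. Inhibition of radiolabel binding measured.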

[5] = Displacement of [3H]colchicine from tubulin at 5 uM by turbidimetry; how it was run: as §3
OVCAR-3 [6] = test: Antitumor activity against human OVCAR-3 cells xenografted in nude mouse assessed as life span extension at 200 mg/kg, ip once weekly for three courses; format: functional; settings: route intraperitoneal
OVCAR-3 [7] = test: Antitumor activity against human OVCAR-3 cells xenografted in nude mouse assessed as life span extension at 79 mg/kg, ip once weekly for three courses; format: functional; settings: route intraperitoneal
OVCAR-3 [8] = test: Antitumor activity against human OVCAR-3 cells xenografted in nude mouse dosed as ip once weekly for three courses; format: functional
OVCAR-3 [9] = test: Antitumor activity against human OVCAR-3 cells xenografted in nude mouse assessed as life span extension at 134 mg/kg, ip once weekly for three courses; format: functional; settings: route intraperitoneal
SNB-75 = test: Cytotoxicity against human SNB75 cells; format: functional, cell-based
SK-MEL-5 = test: Cytotoxicity against human SK-MEL-5 cells; format: functional, cell-based
KM12 = test: Cytotoxicity against human KM12 cells; format: functional, cell-based
IGROV-1 = test: Cytotoxicity against human IGROV1 cells; format: functional, cell-based
OVCAR-3 [10] = test: Cytotoxicity against human OVCAR-3 cells; format: functional, cell-based
SF-539 = test: Cytotoxicity against human SF539 cells; format: functional, cell-based
HCC 2998 = test: Cytotoxicity against human HCC2998 cells; format: functional, cell-based

Row | SMILES | IC50 [1] [nM] | IC50 (KB) [nM] | IC50 (HCT-116) [nM] | IC50 [2] [nM] | IC50 (HL-60) [nM] | IC50 (DU-145) [nM] | IC50 (A549) [nM] | IC50 [3] [nM] | other results
1 | O=c1cc(-c2ccc3ccccc3c2)[nH]c2cc3c(cc12)OCO3 | > 40000 | > 1000 | > 1000 | > 1000 | 500 | > 1000 | > 1000 | > 1000 | 
2 | O=c1cc(-c2cccc3cc4ccccc4cc23)[nH]c2cc3c(cc12)OCO3 | > 40000 |  | 1600 | 2200 | 530 |  |  |  | 
3 | O=c1cc(-c2ccc3ccccc3n2)[nH]c2cc3c(cc12)OCO3 | > 40000 | > 5000 | > 5000 | > 5000 | > 5000 | > 5000 | > 5000 | > 5000 | 
4 | COc1ccc(/C=C\c2cc(OC)c(OC)c(OC)c2)cc1O |  |  |  |  |  |  |  |  | Activity [4]: 91%
5 | Cc1cnc2nc(-c3csc4ccccc34)cc(O)c2c1 | 370 |  |  |  |  |  |  |  | 
6 | Cc1c(-c2cccc3ccccc23)c(=O)[nH]c2cc3c(cc12)OCO3 |  |  | > 10000 | 4300 | > 10000 |  |  |  | 
7 | O=c1cc(-c2cccc3ncccc23)[nH]c2cc3c(cc12)OCO3 | 27000 | > 10000 | > 10000 | > 10000 | > 10000 | > 10000 | > 10000 | > 10000 | 
8 | O=c1cc(-c2ccccc2F)[nH]c2cc3c(cc12)OCO3 |  |  |  |  |  |  |  |  | Activity (OVCAR-3 [6]): 124%; Activity (OVCAR-3 [7]): 79%; MTD (OVCAR-3 [8]): >200 mg/kg; Activity (OVCAR-3 [9]): 133%
9 | O=c1cc(-c2cc3ccccc3s2)[nH]c2cc3c(cc12)OCO3 |  | > 1000 | > 1000 | > 1000 | > 1000 | > 1000 | > 1000 | > 1000 | 
10 | COc1cccc(-c2cc(O)c3cc(N4CCCC4)ccc3n2)c1 |  |  |  |  |  |  |  |  | MTD (OVCAR-3 [8]): 25 mg/kg
11 | O=c1cc(-c2cnc3ccccc3c2)[nH]c2cc3c(cc12)OCO3 | > 4000 | > 100 | > 100 | > 100 | > 100 | > 100 | > 100 | > 100 | 

The next lines start with results.

Row | IC50 [1] [nM] | SMILES | IC50 (KB) [nM] | IC50 (HCT-116) [nM] | IC50 [2] [nM] | IC50 (HL-60) [nM] | IC50 (DU-145) [nM] | IC50 (A549) [nM] | IC50 [3] [nM] | other results
12 | 640 | O=c1cc(-c2cccc3ccccc23)[nH]c2cc3c(cc12)OCO3 | 130 | 70 | 70 | 70 | 130 | 130 | 190 | Activity [4]: 33%; Activity [5]: 67%
13 | > 40000 | O=c1cc(-c2ccnc3ccccc23)[nH]c2cc3c(cc12)OCO3 | > 5000 | > 5000 | > 5000 | > 5000 | > 5000 | > 5000 | > 5000 | 
14 | > 4000 | O=c1cc(-c2cc3ccccc3o2)[nH]c2cc3c(cc12)OCO3 | > 1000 | > 1000 | > 1000 | > 1000 | > 1000 | > 1000 | > 1000 | 
15 | 760 | O=c1cc(-c2csc3ccccc23)[nH]c2cc3c(cc12)OCO3 | > 250 | 140 | 60 | 170 | > 250 | > 250 | > 250 | Activity [4]: 25%; Activity [5]: 61%
16 | 580 | O=c1cc(-c2coc3ccccc23)[nH]c2cc3c(cc12)OCO3 | 1050 | 50 | 90 | 30 | 1870 | 2980 | 590 | Activity [4]: 39%; Activity (SNB-75): Active; Activity (SK-MEL-5): Active; Activity (KM12): Active; Activity (IGROV-1): Active; Activity (OVCAR-3 [10]): Active; Activity [5]: 51%; Activity (SF-539): Active; Activity (HCC 2998): Active

Source: ChEMBL document CHEMBL1158496, “Design and synthesis of 2-(3-benzo[b]thienyl)-6,7-methylenedioxyquinolin-4-one analogues as potent antitumor agents that inhibit tubulin assembly” (J Med Chem, 2009)
